We go through four compounds from ChEMBL document CHEMBL3397043, “Synthesis, anticandidal activity of N(3)-(4-methoxyfumaroyl)-(S)-2,3-diaminopropanoic amide derivatives--novel inhibitors of glucosamine-6-phosphate synthase” (Eur J Med Chem, 2015).

Assay [1] relates to Candida albicans. Put plainly: Antimicrobial activity against Candida albicans ATCC 10231 assessed as growth inhibition serial 2-fold dilution microtitre plate method. The class given is functional. In short, it runs like this:
(§1)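 MIC by serial 2-fold broth dilution in microtitre plates. Medium was YNB with ammonium sulfate as nitrogen source, pH 5.0. Growth was compared with control cultures and read on a microplate reader.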

Assay [2] deals with Nakaseomyces glabratus. Put plainly: Antimicrobial activity against Candida glabrata DSM 11226 assessed as growth inhibition serial 2-fold dilution microtitre plate method. The class given is functional. In short, it runs like this:
as §1

In assay [3] the test system is Candida parapsilosis. Put plainly: Antimicrobial activity against Candida parapsilosis DSM 5784 assessed as growth inhibition serial 2-fold dilution microtitre plate method. As to conditions: Lodderomyces parapsilosis. It is filed as functional. The essentials: as §1
Assay [4] deals with Staphylococcus aureus. Kind of assay: Antimicrobial activity against Staphylococcus aureus ATCC 29213 assessed as growth inhibition serial 2-fold dilution microtitre plate method. It is filed as functional. In short, it runs like this: (§2)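 Bacterial MIC in Mueller Hinton Broth 2 (acid casein hydrolysate, beef extract, starch), pH 7.3. Growth was compared with control cultures and read on a microplate reader.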

Assay [5] relates to Staphylococcus epidermidis. Kind of assay: Antimicrobial activity against Staphylococcus epidermidis PCM 2118 assessed as growth inhibition serial 2-fold dilution microtitre plate method. It is filed as functional. In short, it runs like this: as §2
Assay [6] relates to Escherichia coli. Put plainly: Antimicrobial activity against Escherichia coli PCM 2560 assessed as growth inhibition serial 2-fold dilution microtitre plate method. The class given is functional. The essentials:
as §2

In assay [7] the test system is Bacillus subtilis. Put plainly: Antimicrobial activity against Bacillus subtilis ATCC 9372 assessed as growth inhibition serial 2-fold dilution microtitre plate method. The class given is functional. The essentials:
as §2

In assay [8] the test system is Pseudomonas aeruginosa. Kind of assay: Antimicrobial activity against Pseudomonas aeruginosa ATCC 2756 assessed as growth inhibition serial 2-fold dilution microtitre plate method. The class given is functional. The essentials:
as §2

A short description of assay [9]: Inhibition of Candida albicans glucosamine-6-phosphate synthase assessed as glucosamine-6-phosphate by Elson-Morgan method. In short, it runs like this:
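Enzyme source: cell-free extract of C. albicans GlcN-6-P synthase overproduced in E. coli. Incubated 37 °C for 30 min, stopped by 100 °C for 1 min. GlcN-6-P measured by modified Elson-Morgan. IC50 is the concentration giving 50% inhibition.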

Assay [10] can be described thus: Binding affinity to immobilized artificial membrane PC DD2 (unknown origin) by UV/Vis detector model. The essentials:
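HPLC on an IAM PC DD2 column (3 cm × 4.6 mm, 300 Å pores). Mobile phase 0.1 M phosphate buffer pH 7.2 at 1 mL/min, UV detection at 254 nm. Dead time t0 taken from citric acid retention. Capacity factor k'IAM = (tr − t0)/t0, reported as log k'IAM.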

With `COC(=O)/C=C/C(=O)NC[C@H](N)C(=O)N(C)C.Cl`, the MIC in assay [1] is 512 µg/mL; in assay [2] it was more than 1020 µg/mL; in [3] it was more than 1020 µg/mL; in assay [4] it was more than 1020 µg/mL; in assay [5] it was more than 1020 µg/mL; in assay [6], more than 1020 µg/mL. Besides, the MIC in [7] and in assay [8] was more than 1020 µg/mL in each case. In assay [9], the IC50 turned out to be 2890 µM. This compound also showed a log K in [10] of 0.118.

On to `CNC(=O)[C@@H](N)CNC(=O)/C=C/C(=O)OC.Cl`, for which the MIC in [1] is 32 µg/mL; in [2], more than 1020 µg/mL; in assay [3], more than 1020 µg/mL; in assay [4], more than 1020 µg/mL; in assay [5], more than 1020 µg/mL; in assay [6], more than 1020 µg/mL. Also, the MIC in assay [7] and in assay [8] was more than 1020 µg/mL each time. In assay [9], the IC50 is 127 µM. In [10], this compound registered a log K of -0.193.

With `COC(=O)/C=C/C(=O)NC[C@H](N)C(N)=O.Cl`, the MIC in assay [1] was 4 µg/mL; in assay [2], more than 1020 µg/mL; in [3], more than 1020 µg/mL; in [4], more than 1020 µg/mL; in [5], more than 1020 µg/mL; in assay [6] it was more than 1020 µg/mL. The MIC in [7] and in [8] was more than 1020 µg/mL throughout. In addition, the IC50 in [9] was 80.7 µM. Besides, the log K in [10] is -0.362.

For the compound `COC(=O)/C=C/C(=O)NC[C@H](N)C(=O)O`, the MIC in [1], in assay [2], in [3], in assay [4], in assay [5] and in [6] was more than 2000 µg/mL each time. Also, the MIC in [7] and in assay [8] was more than 2000 µg/mL each time. Moreover, in assay [9], the IC50 was found to be 4.03 µM. In [10], this compound showed a log K of -0.812.

What is called MIC is the lowest concentration found to suppress growth. The IC50 is the midpoint of a concentration-inhibition curve.
